Assay results reported in ChEMBL document CHEMBL1275388, “Discovery and synthesis of novel luteolin derivatives as DAT agonists” (Bioorg Med Chem, 2010).

target: Sodium-dependent dopamine transporter (Rattus norvegicus, UniProt P23977); assay: Agonist activity at rat DAT expressed in CHO cells; format: functional, cell-based
Summary of the method: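 CHO cell lines constructed to stably express DAT were used to measure DAT agonistic activity, reported as EC50.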

Chain of Sodium-dependent dopamine transporter (P23977 whole entry): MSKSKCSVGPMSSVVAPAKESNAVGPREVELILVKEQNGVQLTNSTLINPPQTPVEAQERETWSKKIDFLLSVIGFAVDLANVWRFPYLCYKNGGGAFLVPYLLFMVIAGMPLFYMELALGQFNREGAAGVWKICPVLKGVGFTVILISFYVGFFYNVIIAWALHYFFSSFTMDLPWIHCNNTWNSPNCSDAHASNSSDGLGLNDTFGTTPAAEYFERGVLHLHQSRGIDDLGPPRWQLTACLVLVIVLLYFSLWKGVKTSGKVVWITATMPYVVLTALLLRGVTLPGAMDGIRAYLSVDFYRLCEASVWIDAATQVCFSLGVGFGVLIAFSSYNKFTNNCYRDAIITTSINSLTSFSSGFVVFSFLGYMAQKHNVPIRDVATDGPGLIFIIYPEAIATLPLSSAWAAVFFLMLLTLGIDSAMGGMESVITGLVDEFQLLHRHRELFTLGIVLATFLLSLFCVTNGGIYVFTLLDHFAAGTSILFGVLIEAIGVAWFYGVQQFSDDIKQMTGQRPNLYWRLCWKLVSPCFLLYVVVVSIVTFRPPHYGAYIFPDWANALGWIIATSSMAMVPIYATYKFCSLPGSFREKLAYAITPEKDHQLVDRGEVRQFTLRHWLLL

Row | SMILES | EC50
1 | CC(C)C(=O)Oc1cc(O)cc2oc(-c3ccc(O)c(O)c3)cc(=O)c12 | 0.046 µM
2 | CCCCC(=O)Oc1cc(O)cc2oc(-c3ccc(O)c(O)c3)cc(=O)c12 | 0.869 µM
3 | CC(C)CCC(=O)Oc1cc(O)cc2oc(-c3ccc(O)c(O)c3)cc(=O)c12 | 2.71 µM
4 | CCCCCCCC(=O)Oc1cc(O)cc2oc(-c3ccc(O)c(O)c3)cc(=O)c12 | 8.56 µM
5 | O=C(Oc1cc(O)cc2oc(-c3ccc(O)c(O)c3)cc(=O)c12)c1ccccc1 | 11.2 µM
6 | COc1cc(O)cc2oc(-c3ccc(O)c(O)c3)cc(=O)c12 | 4.35 µM
7 | CCOc1cc(O)cc2oc(-c3ccc(O)c(O)c3)cc(=O)c12 | 2.21 µM
8 | CC(C)Oc1cc(O)cc2oc(-c3ccc(O)c(O)c3)cc(=O)c12 | 5.43 µM
9 | CCCCCCOc1cc(O)cc2oc(-c3ccc(O)c(O)c3)cc(=O)c12 | 4.58 µM
10 | CCCCCCCCOc1cc(O)cc2oc(-c3ccc(O)c(O)c3)cc(=O)c12 | 16.5 µM
11 | CCCCCCCCCCOc1cc(O)cc2oc(-c3ccc(O)c(O)c3)cc(=O)c12 | 33 µM
12 | O=c1cc(-c2ccc(O)c(O)c2)oc2cc(O)cc(OCCCCc3ccccc3)c12 | 2.59 µM
13 | CCC(=O)Oc1cc(O)c2c(=O)cc(-c3ccc(O)c(O)c3)oc2c1 | 1.7 µM
14 | CCCC(=O)Oc1cc(O)c2c(=O)cc(-c3ccc(O)c(O)c3)oc2c1 | 1.69 µM
15 | CC(C)C(=O)Oc1cc(O)c2c(=O)cc(-c3ccc(O)c(O)c3)oc2c1 | 1.38 µM
16 | COc1cc(OC)c2c(=O)cc(-c3ccc(O)c(O)c3)oc2c1 | 3.42 µM
17 | CCOc1cc(-c2cc(=O)c3c(O)cc(O)cc3o2)ccc1O | 12.9 µM
18 | O=c1cc(-c2ccc(O)c(O)c2)oc2cc(O)cc(O)c12 [LUTEOLIN] | 1.45 µM

Further compounds by falling EC50, results first:

Row | EC50 | SMILES
19 | 31 µM | CCC(=O)Oc1cc(O)cc2oc(-c3ccc(O)c(O)c3)cc(=O)c12
20 | 6.92 µM | Cc1ccc(C(=O)Oc2cc(O)cc3oc(-c4ccc(O)c(O)c4)cc(=O)c23)cc1
21 | 5.37 µM | CC(=O)Oc1cc(O)cc2oc(-c3ccc(O)c(O)c3)cc(=O)c12
22 | 4.8 µM | CC(C)COc1cc(O)cc2oc(-c3ccc(O)c(O)c3)cc(=O)c12
23 | 3.43 µM | CC(C)CCOc1cc(O)cc2oc(-c3ccc(O)c(O)c3)cc(=O)c12
24 | 3.07 µM | CCCOc1cc(O)cc2oc(-c3ccc(O)c(O)c3)cc(=O)c12
25 | 2.4 µM | CCCCOc1cc(O)cc2oc(-c3ccc(O)c(O)c3)cc(=O)c12
26 | 1.82 µM | CCCC(=O)Oc1cc(O)cc2oc(-c3ccc(O)c(O)c3)cc(=O)c12
